# Results as given in ChEMBL document CHEMBL1141303, “Macrolactins O-R, glycosylated 24-membered lactones from Bacillus sp. AH159-1” (J Nat Prod, 2007).
# pIC50: −log10 of the molar value.
# Biological target: T1, Peptide deformylase (Staphylococcus aureus subsp. aureus Mu50, UniProt P68825)
# T1 sequence (P68825 whole entry): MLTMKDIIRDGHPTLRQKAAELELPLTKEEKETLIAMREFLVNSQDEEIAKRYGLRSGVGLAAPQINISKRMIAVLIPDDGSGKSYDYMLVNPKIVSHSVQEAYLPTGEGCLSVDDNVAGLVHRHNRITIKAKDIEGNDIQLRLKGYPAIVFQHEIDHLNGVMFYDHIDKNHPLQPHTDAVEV
# Test: Inhibition of Staphylococcus aureus peptide deformylase
# Details: not given
row,pIC50,Compound
1,4.27,C[C@@H]1CCC/C=C/CCC(=O)C[C@@H](O)C/C=C\C=C\[C@@H](O[C@H]2O[C@@H](CO)[C@H](O)[C@@H](O)[C@@H]2O)C/C=C/C=C\C(=O)O1 [MACROLACTIN O]
2,4.92,C[C@@H]1CCC/C=C\C=C\[C@H](O)C[C@@H](O)C/C=C\C=C\[C@@H](O[C@H]2O[C@@H](CO)[C@H](O)[C@@H](O)[C@@H]2O)C/C=C/C=C\C(=O)O1 [MACROLACTIN Q]
3,4.21,C[C@@H]1CCC/C=C/C=C/[C@H](O)C[C@@H](O)C/C=C/C=C/[C@@H](O[C@H]2O[C@@H](CO)[C@H](O)[C@@H](O)[C@@H]2O)C/C=C/C=C\C(=O)O1 [MACROLACTIN R]
4,4.24,CC[C@@H]1CCC/C=C/C=C/[C@H](O)C[C@@H](O)C/C=C\C=C\[C@@H](O[C@H]2O[C@@H](CO)[C@H](O)[C@@H](O)[C@@H]2O)C/C=C/C=C\C(=O)O1 [MACROLACTINN P]

# System: Bacillus subtilis
# Test: Antibacterial activity against Bacillus subtilis KCTC 1021 after 18 hrs by microdilution method
# Assay type: functional
# Details: not given
# In short: (§1)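 Broth microdilution assay. The minimum restrictive concentration (MRC) was taken as the lowest concentration that reduced growth by at least 50%.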
row,Compound,MRC [µg/mL]
1,C[C@@H]1CCC/C=C/CCC(=O)C[C@@H](O)C/C=C\C=C\[C@@H](O[C@H]2O[C@@H](CO)[C@H](O)[C@@H](O)[C@@H]2O)C/C=C/C=C\C(=O)O1 [MACROLACTIN O],100
2,C[C@@H]1CCC/C=C\C=C\[C@H](O)C[C@@H](O)C/C=C\C=C\[C@@H](O[C@H]2O[C@@H](CO)[C@H](O)[C@@H](O)[C@@H]2O)C/C=C/C=C\C(=O)O1 [MACROLACTIN Q],100
3,C[C@@H]1CCC/C=C/C=C/[C@H](O)C[C@@H](O)C/C=C/C=C/[C@@H](O[C@H]2O[C@@H](CO)[C@H](O)[C@@H](O)[C@@H]2O)C/C=C/C=C\C(=O)O1 [MACROLACTIN R],100
4,CC[C@@H]1CCC/C=C/C=C/[C@H](O)C[C@@H](O)C/C=C\C=C\[C@@H](O[C@H]2O[C@@H](CO)[C@H](O)[C@@H](O)[C@@H]2O)C/C=C/C=C\C(=O)O1 [MACROLACTINN P],100

# System: Escherichia coli
# Test: Antibacterial activity against Escherichia coli KCTC 1924 after 18 hrs by microdilution method
# Assay type: functional
# Details: KCTC 1924, 18 h
# In short: as §1
row,MIC [µg/mL],Compound
1,100,C[C@@H]1CCC/C=C/CCC(=O)C[C@@H](O)C/C=C\C=C\[C@@H](O[C@H]2O[C@@H](CO)[C@H](O)[C@@H](O)[C@@H]2O)C/C=C/C=C\C(=O)O1 [MACROLACTIN O]
2,100,C[C@@H]1CCC/C=C\C=C\[C@H](O)C[C@@H](O)C/C=C\C=C\[C@@H](O[C@H]2O[C@@H](CO)[C@H](O)[C@@H](O)[C@@H]2O)C/C=C/C=C\C(=O)O1 [MACROLACTIN Q]
3,100,C[C@@H]1CCC/C=C/C=C/[C@H](O)C[C@@H](O)C/C=C/C=C/[C@@H](O[C@H]2O[C@@H](CO)[C@H](O)[C@@H](O)[C@@H]2O)C/C=C/C=C\C(=O)O1 [MACROLACTIN R]
4,100,CC[C@@H]1CCC/C=C/C=C/[C@H](O)C[C@@H](O)C/C=C\C=C\[C@@H](O[C@H]2O[C@@H](CO)[C@H](O)[C@@H](O)[C@@H]2O)C/C=C/C=C\C(=O)O1 [MACROLACTINN P]

# System: Staphylococcus aureus
# Test: Antibacterial activity against Staphylococcus aureus RN4220 after 18 hrs by microdilution method
# Assay type: functional
# Details: not given
# In short: as §1
row,Compound,MRC [µg/mL]
1,C[C@@H]1CCC/C=C/CCC(=O)C[C@@H](O)C/C=C\C=C\[C@@H](O[C@H]2O[C@@H](CO)[C@H](O)[C@@H](O)[C@@H]2O)C/C=C/C=C\C(=O)O1 [MACROLACTIN O],100
2,C[C@@H]1CCC/C=C\C=C\[C@H](O)C[C@@H](O)C/C=C\C=C\[C@@H](O[C@H]2O[C@@H](CO)[C@H](O)[C@@H](O)[C@@H]2O)C/C=C/C=C\C(=O)O1 [MACROLACTIN Q],100
3,C[C@@H]1CCC/C=C/C=C/[C@H](O)C[C@@H](O)C/C=C/C=C/[C@@H](O[C@H]2O[C@@H](CO)[C@H](O)[C@@H](O)[C@@H]2O)C/C=C/C=C\C(=O)O1 [MACROLACTIN R],100
4,CC[C@@H]1CCC/C=C/C=C/[C@H](O)C[C@@H](O)C/C=C\C=C\[C@@H](O[C@H]2O[C@@H](CO)[C@H](O)[C@@H](O)[C@@H]2O)C/C=C/C=C\C(=O)O1 [MACROLACTINN P],100
